For assay [1], the system named is Streptomyces hygroscopicus. The experiment in a line: Ratio of Kcat to Km for Streptomyces hygroscopicus recombinant N-terminal His-tagged Hyg26 reductase expressed in Escherichia coli BL21 (DE3). The gist of the method: (§1)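 His-tagged Hyg26, expressed in E. coli BL21-CodonPlus(DE3) and purified on Ni-NTA. Reductase kinetics: 800 ng enzyme, 50 mM phosphate pH 6 with 2 mM TCEP, 37°C, 15 min. NADH fixed at 60 mM with antibiotic 2–60 mM; for NADH, HA fixed at 20 mM with NADH 0.25–10 mM. DHHA-type product quantified by reverse-phase HPLC peak area. Duplicates averaged and fitted for kinetic parameters.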

Assay [2] deals with Escherichia coli. The assay can be described thus: Inhibition of protein synthesis in Escherichia coli assessed as green fluorescent protein synthesis by coupled transcription-translation assay. The format is functional, organism-based. The gist of the method:
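E. coli lysate coupled transcription-translation with a GFP template, run with and without antibiotic at increasing concentrations. GFP measured by fluorescence scanning and native PAGE. Triplicates, expressed as percent of fluorescence without antibiotic.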

Assay [3] relates to Escherichia coli. The experiment in a line: Antimicrobial activity against tolC deficient Escherichia coli by after 2 hrs. The format is functional. Summed up: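 ΔtolC E. coli grown in 200 μl LB at 37°C for 2 h across a range of antibiotic concentrations, read by A600. MIC is the lowest concentration giving 95% growth inhibition relative to an untreated culture.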
For assay [4], the system named is Streptomyces hygroscopicus. The experiment in a line: Activity at Streptomyces hygroscopicus recombinant N-terminal His-tagged Hyg26 reductase expressed in Escherichia coli BL21 (DE3). Summed up:
as §1

Assay [5] has as its system Streptomyces hygroscopicus. The experiment in a line: Antimicrobial activity against hyg19-hyg20-hyg21 deficient Streptomyces hygroscopicus SCH30 by after 48 hrs by agar plate dilution method. The format is functional. The settings on record: SCH30, 48 h. Summed up:
(§2)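 Spores plated on yeast extract malt extract agar containing a series of HA concentrations, incubated 48 h at 30°C, then scored for growth. MIC taken as the lowest HA concentration preventing visible growth of at least 95% of CFU.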

For assay [6], the system named is Streptomyces hygroscopicus. The experiment in a line: Antimicrobial activity against wild type Streptomyces hygroscopicus by after 48 hrs by agar plate dilution method. The format is functional. Summed up: as §2
In assay [7] the test system is Streptomyces hygroscopicus. The experiment in a line: Antimicrobial activity against hyg20 deficient Streptomyces hygroscopicus SCH30 by after 48 hrs by agar plate dilution method. The format is functional. The settings on record: SCH30, 48 h. The gist of the method:
as §2

The test system of assay [8] is Streptomyces hygroscopicus. The experiment in a line: Antimicrobial activity against hyg19 deficient Streptomyces hygroscopicus SCH30 by after 48 hrs by agar plate dilution method. The conditions noted are these: SCH30, 48 h. The format is functional. The gist of the method:
as §2

The test system of assay [9] is Streptomyces hygroscopicus. The assay can be described thus: Antimicrobial activity against hyg28 deficient Streptomyces hygroscopicus SCH30 by after 48 hrs by agar plate dilution method. The format is functional. The settings on record: SCH30, 48 h. The gist of the method: as §2
Assay [10] relates to Streptomyces lividans. The experiment in a line: Antimicrobial activity against Streptomyces lividans by after 48 hrs by agar plate dilution method. The format is functional. The gist of the method:
as §2

The text below walks through data of ChEMBL document CHEMBL1649279, “The final step of hygromycin A biosynthesis, oxidation of C-5''-dihydrohygromycin A, is linked to a putative proton gradient-dependent efflux” (Antimicrob Agents Chemother, 2009).

In brackets after ≈: the same amount, converted by molar mass.

Turning to `CO[C@@H]1[C@H](O)[C@@H](O)[C@@H](NC(=O)/C(C)=C/c2ccc(O[C@@H]3O[C@H](C(C)=O)[C@@H](O)[C@@H]3O)c(O)c2)[C@@H](O)[C@@H]1O` [METHOXYHYGROMYCIN A], in [1], the kcat/Km worked out at 0.9 ×10³ /M/s. Moreover, in assay [2], the IC50 amounted to 500 nM and the IC90 came to 2000 nM. In assay [3], the MIC was determined as 150 µg/mL (≈ 292 µM). In addition, in [4], the Km is 19.8 mM and the kcat was 15.5 s⁻¹.
For `C/C(=C\c1ccc(O[C@@H]2O[C@H](C(C)O)[C@@H](O)[C@@H]2O)c(O)c1)C(=O)N[C@@H]1[C@H](O)[C@@H](O)[C@H]2OCO[C@H]2[C@@H]1O` (stereo partly drawn), in [2], the IC50 was 300 nM and the IC90 was 1500 nM. This compound had an MIC in [3] of 20 µg/mL (≈ 38.9 µM).
Take `CC(=O)[C@H]1O[C@@H](Oc2ccc(/C=C(\C)C(=O)N[C@@H]3[C@H](O)[C@@H](O)[C@H]4OCO[C@H]4[C@@H]3O)cc2O)[C@@H](O)[C@@H]1O` [HYGROMYCIN A]: in [1], the kcat/Km is 1 ×10³ /M/s. Moreover, in assay [2], the IC50 turned out to be 180 nM. The IC90 in assay [2] was found to be 250 nM. Moreover, the MIC in [5] is 75 µg/mL (≈ 147 µM); in assay [6], 400 µg/mL (≈ 782 µM); in [3], 10 µg/mL (≈ 19.6 µM); in assay [7], 300 µg/mL (≈ 587 µM); in [8] it was 400 µg/mL (≈ 782 µM); in assay [9] it was 300 µg/mL (≈ 587 µM). The compound also registered an MIC in assay [10] of 20 µg/mL (≈ 39.1 µM). In addition, the Km in assay [4] was 5.8 mM. In addition, the kcat in assay [4] amounted to 5.1 s⁻¹.
Regarding `C/C(=C\c1ccc(O[C@@H]2O[C@H](C(C)O)[C@@H](O)[C@@H]2O)c(O)c1)C(=O)N[C@@H]1[C@H](O)[C@@H](O)[C@@H](O)[C@@H](O)[C@@H]1O` (stereo partly drawn), in [2], the IC50 turned out to be 2700 nM and the IC90 was found to be 14100 nM. The minimal inhibitory concentration (MIC) in [3] came to 150 µg/mL (≈ 299 µM).
As for `CC(=O)[C@H]1O[C@@H](Oc2ccc(/C=C(\C)C(=O)N[C@@H]3[C@H](O)[C@@H](O)[C@@H](O)[C@@H](O)[C@@H]3O)cc2O)[C@@H](O)[C@@H]1O` [DESMETHYLENEHYGROMYCIN A], the kcat/Km in assay [1] turned out to be 0.9 ×10³ /M/s. In assay [2], the IC50 is 320 nM and the IC90 is 1000 nM. In assay [3], the MIC was 150 µg/mL (≈ 300 µM). In [4], the Km is 63.6 mM and the kcat came to 31.7 s⁻¹.
Consider `CO[C@@H]1[C@H](O)[C@@H](O)[C@@H](NC(=O)/C(C)=C/c2ccc(O[C@@H]3O[C@H](C(C)O)[C@@H](O)[C@@H]3O)c(O)c2)[C@@H](O)[C@@H]1O` (stereo partly drawn) [5'-DIHYDROMETHOXYHYGROMYCIN A], for which, in assay [2], the IC50 was 7400 nM and the IC90 was determined as 50000 nM. In [3], this compound gave an MIC of 150 µg/mL (≈ 291 µM).
